Reference: ChEMBL document CHEMBL1782031, “Urea/thiourea derivatives of quinazolinone-lysine conjugates: synthesis and structure-activity relationships of a new series of antimicrobials” (2011)

What was measured:
Type in all cases: functional
Conditions in all cases: read-out: DIZ
[1] = tested on: Pseudomonas fluorescens; experiment: Antibacterial activity against Pseudomonas fluorescens at 10 ug/disc after 24 hrs by disc diffusion method
Method in brief: (§1)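 Disc diffusion assay. Discs were held at 4 °C for 2 h so the compounds could diffuse, then incubated at 28 °C. Inhibition zone diameters were measured in mm after 24 h. Each compound was tested in triplicate.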

[2] = tested on: Escherichia coli; experiment: Antibacterial activity against Escherichia coli at 10 ug/disc after 24 hrs by disc diffusion method; method in brief: as §1
[3] = tested on: Bacillus subtilis; experiment: Antibacterial activity against Bacillus subtilis at 10 ug/disc after 24 hrs by disc diffusion method; method in brief: as §1
[4] = Antibacterial activity against Xanthomonas campestris pvs. at 10 ug/disc after 24 hrs by disc diffusion method; method in brief: as §1
[5] = tested on: Xanthomonas oryzae; experiment: Antibacterial activity against Xanthomonas oryzae at 10 ug/disc after 24 hrs by disc diffusion method

In the case of `O=C(CCc1nc2ccccc2c(=O)[nH]1)N[C@@H](CCCCNC(=O)Nc1ccc(Cl)cc1)C(=O)O`, the zone of inhibition at 10 µg/disc [1] is reported as 32 mm, the zone of inhibition at 10 µg/disc [2] is reported as 30 mm and the zone of inhibition at 10 µg/disc [3] is reported as 28 mm. For the same compound, the zone of inhibition at 10 µg/disc [4] was 30 mm and the zone of inhibition at 10 µg/disc [5] was 30 mm.

With `COC(=O)[C@H](CCCCNC(=O)Nc1ccc(OC)cc1)NC(=O)CCCc1nc2ccccc2c(=O)[nH]1` the zone of inhibition at 10 µg/disc [1] was 22 mm, the zone of inhibition at 10 µg/disc [2] was 21 mm and the zone of inhibition at 10 µg/disc [3] was 20 mm. It also gave a zone of inhibition at 10 µg/disc [4] of 24 mm and a zone of inhibition at 10 µg/disc [5] of 25 mm.

`Cc1cc(F)ccc1NC(=S)NCCCC[C@H](NC(=O)CCc1nc2ccccc2c(=O)[nH]1)C(=O)O` gave a zone of inhibition at 10 µg/disc [1] of 35 mm, a zone of inhibition at 10 µg/disc [2] of 33 mm and a zone of inhibition at 10 µg/disc [3] of 34 mm. It also gave a zone of inhibition at 10 µg/disc [4] of 34 mm and a zone of inhibition at 10 µg/disc [5] of 35 mm.

In the case of `CS(=O)(=O)NCCCC[C@H](NC(=O)CCCc1nc2ccccc2c(=O)[nH]1)C(=O)O`, the zone of inhibition at 10 µg/disc [1] is reported as 12 mm, the zone of inhibition at 10 µg/disc [2] is reported as 11 mm and the zone of inhibition at 10 µg/disc [3] is reported as 12 mm. For the same compound, the zone of inhibition at 10 µg/disc [4] was 11 mm and the zone of inhibition at 10 µg/disc [5] was 10 mm.

In the case of `COC(=O)[C@H](CCCCNC(=O)OC(C)(C)C)NC(=O)CCCc1nc2ccccc2c(=O)[nH]1`, the zone of inhibition at 10 µg/disc [1] is reported as 8 mm, the zone of inhibition at 10 µg/disc [2] is reported as 8 mm and the zone of inhibition at 10 µg/disc [3] is reported as 6 mm. It also gave a zone of inhibition at 10 µg/disc [4] of 7 mm and a zone of inhibition at 10 µg/disc [5] of 9 mm.

`Cc1ccccc1NC(=S)NCCCC[C@H](NC(=O)CCCc1nc2ccccc2c(=O)[nH]1)C(=O)O` gave a zone of inhibition at 10 µg/disc [1] of 25 mm, a zone of inhibition at 10 µg/disc [2] of 24 mm and a zone of inhibition at 10 µg/disc [3] of 23 mm. The zone of inhibition at 10 µg/disc [4] was 26 mm and the zone of inhibition at 10 µg/disc [5] was 25 mm.

`O=C(CCCc1nc2ccccc2c(=O)[nH]1)N[C@@H](CCCCNC(=O)Nc1cccc(F)c1)C(=O)O` gave a zone of inhibition at 10 µg/disc [1] of 35 mm, a zone of inhibition at 10 µg/disc [2] of 36 mm and a zone of inhibition at 10 µg/disc [3] of 35 mm. It also gave a zone of inhibition at 10 µg/disc [4] of 34 mm and a zone of inhibition at 10 µg/disc [5] of 36 mm.

`COC(=O)[C@H](CCCCNC(=O)Nc1cccc(F)c1)NC(=O)CCCc1nc2ccccc2c(=O)[nH]1` showed a zone of inhibition at 10 µg/disc [1] of 34 mm, a zone of inhibition at 10 µg/disc [2] of 35 mm and a zone of inhibition at 10 µg/disc [3] of 36 mm. For the same compound, the zone of inhibition at 10 µg/disc [4] was 36 mm and the zone of inhibition at 10 µg/disc [5] was 35 mm.

For `Cc1cc(F)ccc1NC(=S)NCCCC[C@H](NC(=O)CCCc1nc2ccccc2c(=O)[nH]1)C(=O)O`, the zone of inhibition at 10 µg/disc [1] was 34 mm, the zone of inhibition at 10 µg/disc [2] was 34 mm and the zone of inhibition at 10 µg/disc [3] was 33 mm. The zone of inhibition at 10 µg/disc [4] was 32 mm and the zone of inhibition at 10 µg/disc [5] was 33 mm.

For `CS(=O)(=O)NCCCC[C@H](NC(=O)CCc1nc2ccccc2c(=O)[nH]1)C(=O)O`, the zone of inhibition at 10 µg/disc [1] was 12 mm, the zone of inhibition at 10 µg/disc [2] was 9 mm and the zone of inhibition at 10 µg/disc [3] was 9 mm. For the same compound, the zone of inhibition at 10 µg/disc [4] was 10 mm and the zone of inhibition at 10 µg/disc [5] was 10 mm.

For `COC(=O)[C@H](CCCCNC(=S)Nc1ccc(F)cc1C)NC(=O)CCCc1nc2ccccc2c(=O)[nH]1`, the zone of inhibition at 10 µg/disc [1] was 33 mm, the zone of inhibition at 10 µg/disc [2] was 33 mm and the zone of inhibition at 10 µg/disc [3] was 32 mm. The zone of inhibition at 10 µg/disc [4] was 30 mm and the zone of inhibition at 10 µg/disc [5] was 32 mm.

In the case of `CN[C@@H]1[C@H](O[C@H]2[C@H](O[C@H]3[C@H](O)[C@@H](O)[C@H](N=C(N)N)[C@@H](O)[C@@H]3N=C(N)N)O[C@@H](C)[C@]2(O)C=O)O[C@@H](CO)[C@H](O)[C@H]1O` [STREPTOMYCIN], the zone of inhibition at 10 µg/disc [1] is reported as 23 mm, the zone of inhibition at 10 µg/disc [2] is reported as 21 mm and the zone of inhibition at 10 µg/disc [3] is reported as 17 mm.

`COc1ccc(NC(=O)NCCCC[C@H](NC(=O)CCc2nc3ccccc3c(=O)[nH]2)C(=O)O)cc1` showed a zone of inhibition at 10 µg/disc [1] of 27 mm, a zone of inhibition at 10 µg/disc [2] of 25 mm and a zone of inhibition at 10 µg/disc [3] of 24 mm. The zone of inhibition at 10 µg/disc [4] was 28 mm and the zone of inhibition at 10 µg/disc [5] was 28 mm.

Work on `COC(=O)[C@H](CCCCNC(=O)Nc1ccc(Cl)cc1)NC(=O)CCCc1nc2ccccc2c(=O)[nH]1` yielded a zone of inhibition at 10 µg/disc [1] of 29 mm, a zone of inhibition at 10 µg/disc [2] of 26 mm and a zone of inhibition at 10 µg/disc [3] of 25 mm. For the same compound, the zone of inhibition at 10 µg/disc [4] was 28 mm and the zone of inhibition at 10 µg/disc [5] was 30 mm.

For `COC(=O)[C@H](CCCCN)NC(=O)CCCc1nc2ccccc2c(=O)[nH]1`, the zone of inhibition at 10 µg/disc [1] was 10 mm, the zone of inhibition at 10 µg/disc [2] was 9 mm and the zone of inhibition at 10 µg/disc [3] was 10 mm. For the same compound, the zone of inhibition at 10 µg/disc [4] was 12 mm and the zone of inhibition at 10 µg/disc [5] was 12 mm.

For `COC(=O)[C@H](CCCCNS(C)(=O)=O)NC(=O)CCCc1nc2ccccc2c(=O)[nH]1`, the zone of inhibition at 10 µg/disc [1] was 11 mm, the zone of inhibition at 10 µg/disc [2] was 9 mm and the zone of inhibition at 10 µg/disc [3] was 11 mm. For the same compound, the zone of inhibition at 10 µg/disc [4] was 12 mm and the zone of inhibition at 10 µg/disc [5] was 11 mm.

Work on `O=C(CCc1nc2ccccc2c(=O)[nH]1)N[C@@H](CCCCNC(=S)Nc1cccc(F)c1)C(=O)O` yielded a zone of inhibition at 10 µg/disc [1] of 34 mm, a zone of inhibition at 10 µg/disc [2] of 38 mm and a zone of inhibition at 10 µg/disc [3] of 36 mm. The zone of inhibition at 10 µg/disc [4] was 36 mm and the zone of inhibition at 10 µg/disc [5] was 36 mm.

Work on `COC(=O)[C@H](CCCCN)NC(=O)CCc1nc2ccccc2c(=O)[nH]1` yielded a zone of inhibition at 10 µg/disc [1] of 10 mm, a zone of inhibition at 10 µg/disc [2] of 8 mm and a zone of inhibition at 10 µg/disc [3] of 6 mm. The zone of inhibition at 10 µg/disc [4] was 9 mm and the zone of inhibition at 10 µg/disc [5] was 10 mm.
